# Legend:
# Klebsiella pneumoniae [1] = test: Antibacterial activity against Klebsiella pneumoniae at 50 ug/ml incubated for 24 hrs by agar well diffusion method; assay type: functional; conditions: read-out: DIZ
# Summary of the method: (§1)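 Bacteria grown in nutrient broth at 37 °C for 24 h, then subcultured at room temperature. Compounds dissolved in DMSO at 5 mg mL⁻¹ and 5–20 µL added to 6 mm wells, giving 25, 50, 75, 100 µg per well. Gentamicin was the positive control and DMSO the negative control. Plates held at 37 °C for 24 h, then inhibition zone diameter (mm) measured. Values are means of three determinations.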
# Klebsiella pneumoniae [2] = test: Antibacterial activity against Klebsiella pneumoniae at 25 ug/ml incubated for 24 hrs by agar well diffusion method; assay type: functional; conditions: read-out: DIZ; summary of the method: as §1
# Erythrocyte = test: Anti-inflammatory activity in human RBC assessed as inhibition of hypotonic solution-induced hemolysis after 10 mins by spectrophotometric method; assay type: functional, cell-based
# Summary of the method: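 Human blood (heparinized) washed with 0.9% saline, packed cells made into a 40% v/v stock in isotonic phosphate buffer (154 mM NaCl, 10 mM sodium phosphate, pH 7.4). Stock RBC mixed with hypotonic buffer (50 mM NaCl, 10 mM phosphate, pH 7.4) plus sample at 20–100 µg mL⁻¹.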
# Candida albicans [3] = test: Antifungal activity against Candida albicans at 50 ug/ml incubated for 48 hrs by agar well diffusion method; assay type: functional; conditions: read-out: DIZ
# Summary of the method: (§2)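 Compounds dissolved in DMSO at 5 mg mL⁻¹ and 5–20 µL added to 6 mm wells, giving 25, 50, 75, 100 µg per well. Bavistin was the positive control and DMSO the negative control. Plates incubated at 28 °C for 48 h, then inhibition zone diameter (mm) measured. Values are means of three determinations.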
# Staphylococcus aureus [4] = test: Antibacterial activity against Staphylococcus aureus at 100 ug/ml incubated for 24 hrs by agar well diffusion method; assay type: functional; conditions: read-out: DIZ; summary of the method: as §1
# Staphylococcus aureus [5] = test: Antibacterial activity against Staphylococcus aureus at 25 ug/ml incubated for 24 hrs by agar well diffusion method; assay type: functional; conditions: read-out: DIZ; summary of the method: as §1
# Candida albicans [6] = test: Antifungal activity against Candida albicans at 25 ug/ml incubated for 48 hrs by agar well diffusion method; assay type: functional; conditions: read-out: DIZ; summary of the method: as §2
# Staphylococcus aureus [7] = test: Antibacterial activity against Staphylococcus aureus at 50 ug/ml incubated for 24 hrs by agar well diffusion method; assay type: functional; conditions: read-out: DIZ; summary of the method: as §1
# Klebsiella pneumoniae [8] = test: Antibacterial activity against Klebsiella pneumoniae at 100 ug/ml incubated for 24 hrs by agar well diffusion method; assay type: functional; conditions: read-out: DIZ; summary of the method: as §1
# Staphylococcus aureus [9] = test: Antibacterial activity against Staphylococcus aureus at 75 ug/ml incubated for 24 hrs by agar well diffusion method; assay type: functional; conditions: read-out: DIZ; summary of the method: as §1
# Fusarium oxysporum [10] = test: Antifungal activity against Fusarium oxysporum at 100 ug/ml incubated for 48 hrs by agar well diffusion method; assay type: functional; conditions: read-out: DIZ; summary of the method: as §2
# Candida albicans [11] = test: Antifungal activity against Candida albicans at 100 ug/ml incubated for 48 hrs by agar well diffusion method; assay type: functional; conditions: read-out: DIZ; summary of the method: as §2
# Aspergillus niger [12] = test: Antifungal activity against Aspergillus niger at 50 ug/ml incubated for 48 hrs by agar well diffusion method; assay type: functional; conditions: read-out: DIZ; summary of the method: as §2
# Escherichia coli [13] = test: Antibacterial activity against Escherichia coli at 75 ug/ml incubated for 24 hrs by agar well diffusion method; assay type: functional; conditions: read-out: DIZ; summary of the method: as §1
# Bacillus subtilis [14] = test: Antibacterial activity against Bacillus subtilis at 25 ug/ml incubated for 24 hrs by agar well diffusion method; assay type: functional; conditions: read-out: DIZ; summary of the method: as §1
# Escherichia coli [15] = test: Antibacterial activity against Escherichia coli at 50 ug/ml incubated for 24 hrs by agar well diffusion method; assay type: functional; conditions: read-out: DIZ; summary of the method: as §1
# Aspergillus niger [16] = test: Antifungal activity against Aspergillus niger at 100 ug/ml incubated for 48 hrs by agar well diffusion method; assay type: functional; conditions: read-out: DIZ; summary of the method: as §2
# Bacillus subtilis [17] = test: Antibacterial activity against Bacillus subtilis at 100 ug/ml incubated for 24 hrs by agar well diffusion method; assay type: functional; conditions: read-out: DIZ; summary of the method: as §1
# Escherichia coli [18] = test: Antibacterial activity against Escherichia coli at 100 ug/ml incubated for 24 hrs by agar well diffusion method; assay type: functional; conditions: read-out: DIZ; summary of the method: as §1
# Candida albicans [19] = test: Antifungal activity against Candida albicans at 75 ug/ml incubated for 48 hrs by agar well diffusion method; assay type: functional; conditions: read-out: DIZ; summary of the method: as §2
# Aspergillus niger [20] = test: Antifungal activity against Aspergillus niger at 75 ug/ml incubated for 48 hrs by agar well diffusion method; assay type: functional; conditions: read-out: DIZ; summary of the method: as §2
# Klebsiella pneumoniae [21] = test: Antibacterial activity against Klebsiella pneumoniae at 75 ug/ml incubated for 24 hrs by agar well diffusion method; assay type: functional; conditions: read-out: DIZ; summary of the method: as §1
# Aspergillus niger [22] = test: Antifungal activity against Aspergillus niger at 25 ug/ml incubated for 48 hrs by agar well diffusion method; assay type: functional; conditions: read-out: DIZ; summary of the method: as §2
# Bacillus subtilis [23] = test: Antibacterial activity against Bacillus subtilis at 75 ug/ml incubated for 24 hrs by agar well diffusion method; assay type: functional; conditions: read-out: DIZ; summary of the method: as §1
# Fusarium oxysporum [24] = test: Antifungal activity against Fusarium oxysporum at 75 ug/ml incubated for 48 hrs by agar well diffusion method; assay type: functional; conditions: read-out: DIZ; summary of the method: as §2
# Bacillus subtilis [25] = test: Antibacterial activity against Bacillus subtilis at 50 ug/ml incubated for 24 hrs by agar well diffusion method; assay type: functional; conditions: read-out: DIZ; summary of the method: as §1
# Escherichia coli [26] = test: Antibacterial activity against Escherichia coli at 25 ug/ml incubated for 24 hrs by agar well diffusion method; assay type: functional; conditions: read-out: DIZ; summary of the method: as §1
# Fusarium oxysporum [27] = test: Antifungal activity against Fusarium oxysporum at 25 ug/ml incubated for 48 hrs by agar well diffusion method; assay type: functional; conditions: read-out: DIZ; summary of the method: as §2
# Fusarium oxysporum [28] = test: Antifungal activity against Fusarium oxysporum at 50 ug/ml incubated for 48 hrs by agar well diffusion method; assay type: functional; conditions: read-out: DIZ; summary of the method: as §2
Structure (SMILES),zone of inhibition at 50 µg/mL (Klebsiella pneumoniae [1]),zone of inhibition at 25 µg/mL (Klebsiella pneumoniae [2]),zone of inhibition at 50 µg/mL (Candida albicans [3]),zone of inhibition at 100 µg/mL (Staphylococcus aureus [4]),zone of inhibition at 25 µg/mL (Staphylococcus aureus [5]),zone of inhibition at 25 µg/mL (Candida albicans [6]),zone of inhibition at 50 µg/mL (Staphylococcus aureus [7]),zone of inhibition at 100 µg/mL (Klebsiella pneumoniae [8]),zone of inhibition at 75 µg/mL (Staphylococcus aureus [9]),zone of inhibition at 100 µg/mL (Fusarium oxysporum [10]),zone of inhibition at 100 µg/mL (Candida albicans [11]),zone of inhibition at 50 µg/mL (Aspergillus niger [12]),zone of inhibition at 75 µg/mL (Escherichia coli [13]),zone of inhibition at 25 µg/mL (Bacillus subtilis [14]),zone of inhibition at 50 µg/mL (Escherichia coli [15]),zone of inhibition at 100 µg/mL (Aspergillus niger [16]),zone of inhibition at 100 µg/mL (Bacillus subtilis [17]),zone of inhibition at 100 µg/mL (Escherichia coli [18]),zone of inhibition at 75 µg/mL (Candida albicans [19]),zone of inhibition at 75 µg/mL (Aspergillus niger [20]),other results
CSCC[C@H](N)C(=O)Oc1ccc2c(=O)c3ccccc3oc2c1.Cl,24 mm,17 mm,17 mm,28 mm,17 mm,12 mm,19 mm,33 mm,22 mm,22 mm,23 mm,18 mm,25 mm,15 mm,21 mm,24 mm,31 mm,29 mm,21 mm,21 mm,IC50 (Erythrocyte): 34 µg/mL; zone of inhibition at 75 µg/mL (Klebsiella pneumoniae [21]): 29 mm; zone of inhibition at 25 µg/mL (Aspergillus niger [22]): 11 mm; zone of inhibition at 75 µg/mL (Bacillus subtilis [23]): 25 mm; zone of inhibition at 75 µg/mL (Fusarium oxysporum [24]): 19 mm; zone of inhibition at 50 µg/mL (Bacillus subtilis [25]): 20 mm; zone of inhibition at 25 µg/mL (Escherichia coli [26]): 17 mm; zone of inhibition at 25 µg/mL (Fusarium oxysporum [27]): 13 mm; zone of inhibition at 50 µg/mL (Fusarium oxysporum [28]): 17 mm
N[C@@H](Cc1c[nH]c2ccccc12)C(=O)O [TRYPTOPHAN],10 mm,6 mm,9 mm,19 mm,6 mm,5 mm,9 mm,17 mm,13 mm,11 mm,16 mm,7 mm,14 mm,4 mm,9 mm,14 mm,15 mm,17 mm,13 mm,11 mm,zone of inhibition at 75 µg/mL (Klebsiella pneumoniae [21]): 13 mm; zone of inhibition at 25 µg/mL (Aspergillus niger [22]): 4 mm; zone of inhibition at 75 µg/mL (Bacillus subtilis [23]): 12 mm; zone of inhibition at 75 µg/mL (Fusarium oxysporum [24]): 9 mm; zone of inhibition at 50 µg/mL (Bacillus subtilis [25]): 8 mm; zone of inhibition at 25 µg/mL (Escherichia coli [26]): 6 mm; zone of inhibition at 25 µg/mL (Fusarium oxysporum [27]): 4 mm; zone of inhibition at 50 µg/mL (Fusarium oxysporum [28]): 7 mm
CC(C)(C)OC(=O)N[C@@H](CS)C(=O)Oc1ccc2c(=O)c3ccccc3oc2c1,24 mm,18 mm,22 mm,34 mm,20 mm,17 mm,28 mm,34 mm,32 mm,35 mm,34 mm,26 mm,30 mm,20 mm,26 mm,34 mm,34 mm,34 mm,28 mm,31 mm,IC50 (Erythrocyte): 32 µg/mL; zone of inhibition at 75 µg/mL (Klebsiella pneumoniae [21]): 30 mm; zone of inhibition at 25 µg/mL (Aspergillus niger [22]): 18 mm; zone of inhibition at 75 µg/mL (Bacillus subtilis [23]): 29 mm; zone of inhibition at 75 µg/mL (Fusarium oxysporum [24]): 30 mm; zone of inhibition at 50 µg/mL (Bacillus subtilis [25]): 26 mm; zone of inhibition at 25 µg/mL (Escherichia coli [26]): 18 mm; zone of inhibition at 25 µg/mL (Fusarium oxysporum [27]): 18 mm; zone of inhibition at 50 µg/mL (Fusarium oxysporum [28]): 24 mm
